Bioassay records (PubChem)
Only some compounds are listed: those with a hit (about 4.8% of all), similar ones and a draw of the others.
XBP1 UPR activ: activators of adaptive arm of unfolded protein response (XBP1); activation, % at 20 µM; hit rate 0.33% among 330,000; CHO-XBP1 luciferase reporter, IRE1-XBP1 UPR activation, luminescence; percent of tunicamycin response, DMSO as zero;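 active = versus positive control, 20 µM dose yields 30% or more activation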
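Test system: CHO-XBP1 luciferase reporter cells | Buffer or medium: Serum-containing F12 medium, 10% FBS | Schedule: 6 h compound exposure at 37 °C, 5% CO2 | Detection: Steady-Glo luciferase glow luminescence, 10 min after reagent addition | Read-out basis: Activation, % of tunicamycin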
Mdm2-MdmX inh: inhibitors of human Mdm2/MdmX interaction; hit rate 3% among 330,000; inhibition, % at 8 µM; SaOS-2 split-luciferase Mdm2/MdmX complementation, luminescence;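 active = inhibition of at least 50% at 8 µM in the primary screen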
Target sequence (O15151 whole entry, looked up): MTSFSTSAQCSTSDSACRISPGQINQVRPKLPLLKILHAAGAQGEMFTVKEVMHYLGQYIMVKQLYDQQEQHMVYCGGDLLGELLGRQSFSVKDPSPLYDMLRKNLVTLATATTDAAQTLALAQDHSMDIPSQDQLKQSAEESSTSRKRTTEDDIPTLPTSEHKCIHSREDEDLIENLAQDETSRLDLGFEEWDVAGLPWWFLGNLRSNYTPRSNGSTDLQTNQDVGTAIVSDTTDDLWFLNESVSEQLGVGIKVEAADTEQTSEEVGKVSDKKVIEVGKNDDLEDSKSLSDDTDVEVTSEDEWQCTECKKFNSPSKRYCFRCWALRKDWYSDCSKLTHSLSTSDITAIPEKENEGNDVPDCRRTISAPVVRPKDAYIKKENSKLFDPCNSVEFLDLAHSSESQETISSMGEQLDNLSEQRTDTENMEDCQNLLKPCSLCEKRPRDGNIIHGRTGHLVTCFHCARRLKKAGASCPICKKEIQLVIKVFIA
Target sequence (Q00987 whole entry, looked up): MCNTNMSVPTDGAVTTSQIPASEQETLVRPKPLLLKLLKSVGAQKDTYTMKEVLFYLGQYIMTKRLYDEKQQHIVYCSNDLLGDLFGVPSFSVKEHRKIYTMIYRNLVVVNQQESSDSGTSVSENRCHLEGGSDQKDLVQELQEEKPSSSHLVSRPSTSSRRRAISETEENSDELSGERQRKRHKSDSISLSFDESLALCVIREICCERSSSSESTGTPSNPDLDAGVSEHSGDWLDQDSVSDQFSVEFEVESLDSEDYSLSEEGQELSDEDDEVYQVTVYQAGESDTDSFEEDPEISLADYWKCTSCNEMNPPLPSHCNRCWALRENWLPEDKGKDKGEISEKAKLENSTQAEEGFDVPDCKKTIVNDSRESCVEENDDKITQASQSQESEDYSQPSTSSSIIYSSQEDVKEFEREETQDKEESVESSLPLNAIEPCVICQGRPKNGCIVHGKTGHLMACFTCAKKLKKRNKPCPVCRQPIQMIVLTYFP
UPR CHOP act: activators of apoptotic arm of unfolded protein response (CHOP); CHO-CHOP luciferase reporter, UPR activation, luminescence; percent of tunicamycin response over DMSO baseline; activation, % at 10 µM; hit rate 0.34% among 330,000;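 active = at 10 µM dose, activation of 40% or more, normalized to positive control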
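Assay system: CHO cells with stable CHOP pathway luciferase reporter; Buffer or medium: F12 plus 10% serum; Times: 16-18 h cell attachment, then 6 h compound exposure, 37 °C; Signal: luciferase luminescence; Read-out basis: percent activation relative to tunicamycin control; Control set: tunicamycin high control, DMSO low control.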
SKKanGAS inh: SKKanGAS growth inhibition; inhibition, % at 7.5 µM; hit rate 1.3% among 300,000; AID 1662; S. pyogenes SKKanGAS, kanamycin growth, BacTiter-Glo, 6 h;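 active = mean replicate score, as percent of positive control median, at least 50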;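 note: strain carries kanamycin resistance gene driven by streptokinase promoter and grows in 40 µg/ml kanamycin; loss of luminescence reflects streptokinase promoter inhibition or plain growth inhibition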
Beta apoptosis: blocks beta cell apoptosis. INS-1E cytokine-induced death, ATP luminescence, 48 h; percent of positive-control rescue, neutral wells zero. protection from apoptosis, % (concentration not given with the values). hit rate 0.8% among 300,000;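 active = Every replicate reaches about 75%, or at least half do and their mean reaches it too, limit read from the data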;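 note: higher means more ATP so stronger rescue from cytokine killing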
CSC inhib: blocks cancer stem cells. inhibition, % at 7.5 µM. hit rate 1.1% among 300,000. AID 2717. cancer stem cell-like cells viability, luminescence; in the data active = inhibition above about 75%; tested in HMLE shEcad cells
Mdm2-MdmX conf: confirmation of human Mdm2/MdmX interaction inhibitors. shares compounds with Mdm2-MdmX inh. Mdm2-MdmX binding, luminescent assay. inhibition, % at 8 µM. hit rate 55% among 10,000. AID 489028; in the data active = inhibition above about 40%
Full FLuc ctr: inhibits full-length luciferase, flagging false Mdm2/MdmX hits; AID 504607; SaOS-2 full-length luciferase counterscreen, luminescence; inhibition, % at 8 µM; hit rate 77% among 6,200; shares compounds with Mdm2-MdmX inh;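 active = mean inhibition at 8 µM reaching about 37%, which flags the compound as non-specific, limit read from the data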;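 note: p53-null SaOS-2 cells with luciferase driven by a doxycycline-inducible promoter; compound on cells about two nights before reading with doxycycline added after day one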
Hits are given with their value; n = inactive; x = not tested or not shown.

SMILES	XBP1 UPR activ	Mdm2-MdmX inh	UPR CHOP act	SKKanGAS inh	Beta apoptosis	CSC inhib	Mdm2-MdmX conf	Full FLuc ctr
COc1ccc([C@@H]2[C@@H]3C(=O)N(C(C)(C)C)C(=O)[C@@H]3[C@]3(CC(C)C)C(=O)N(c4ccccc4)C(=O)N23)cc1	n	n	n	n	n	n	x	x
O=C(COC(=O)c1ccccc1[N+](=O)[O-])c1ccc2c(c1)OCO2	n	53	n	n	n	n	83	148
Cc1ccc(C)c(CN2CCC(CNC(=O)Nc3ccc(Cl)cc3)CC2)c1	n	n	n	n	n	n	x	x
COc1ccc(CNCCC(c2ccccc2)c2ccc3c(c2)OCO3)cc1 (stereo unspecified)	n	66.5	n	n	85.4	n	n	x
Cc1ccc(C(=O)c2nc(C(=O)NCCO)nc3ccccc23)cc1	n	n	n	x	n	n	x	x
Cc1ccc(CSC(Nc2ccc(F)cc2)=C(C#N)C#N)cc1	n	91.2	n	n	116.9	n	92.3	n
COc1ccc(C(=O)N/N=C/c2cc(Br)ccc2O)cc1OC	n	67	n	86	104	n	64	n
Cc1nn(C)c(C)c1N1C(=O)c2cccc3c(N)ccc(c23)C1=O	x	x	x	x	n	n	x	x
Cc1nc2c3cc(F)ccc3n(Cc3ccccc3F)c2s1	n	59	n	n	n	n	45	78
O=C(COC(=O)/C=C/c1ccccc1[N+](=O)[O-])Nc1ccc2[nH]c(=O)[nH]c2c1	n	n	n	x	n	n	x	x
CC(=O)c1cc2ccc(O)cc2oc1=O	n	n	n	n	n	n	x	x
COc1ccc(C(=O)NCCCNC(=O)c2cnccn2)cc1	n	n	n	n	n	n	x	x
O=C(Nc1ccccc1)C1CCOC1=O (stereo unspecified)	n	n	n	n	n	n	x	x
O=C(Cc1cccc(C(F)(F)F)c1)NCC(=O)Nc1cc(Cl)ccc1Cl	n	n	n	n	n	n	x	x
O=C(c1cc(-c2ccncc2)nc2ccc(Br)cc12)N1CCN(c2ccccn2)CC1	n	n	n	n	n	n	x	x
O=C(CCCc1ccccc1)c1ccc2c(c1)OCCO2	n	90	n	n	n	n	88	57
Cc1cccc([C@@H]2[C@@H]3C(=O)N(Cc4ccccc4)C(=O)[C@@H]3[C@]3(C)C(=O)N(c4ccc(C(F)(F)F)cc4)C(=O)N23)c1	n	84	n	n	n	n	74	n
Cc1c(C(=O)N2CCN(C3CCS(=O)(=O)C3)CC2)oc2c(F)cccc12 (stereo unspecified)	n	n	n	x	n	x	x	x
CCn1c(=O)c(C(=O)NNS(=O)(=O)c2ccc(C)cc2)c(O)c2ccccc21	n	n	n	n	n	n	x	x
CN(C)/C=C/C(=O)c1ccc(N2CCN(c3ncc(C(F)(F)F)cc3Cl)CC2)cc1	n	92	n	n	n	n	n	x
Brc1ccc(-c2ccc(/C=N/Nc3nc(N4CCOCC4)nc(N4CCOCC4)n3)o2)cc1	n	69.3	n	n	n	n	n	x
COc1ccc(CCC(=O)OCC(=O)Nc2ccc(OC)c(OC)c2)cc1OC	n	n	n	n	n	n	x	x
Cc1ccc(NC(=O)c2cc(N3C(=O)CCC3=O)ccc2N2CCOCC2)cc1	n	n	n	n	n	n	x	x
COc1ccc(C2c3ccc4ccccc4c3Oc3ncn(CCCO)c(=N)c32)cc1 (stereo unspecified)	n	93	n	n	n	n	n	x
Cc1cc(C)nc(N/N=C/c2cc(Br)ccc2O)n1	n	75	n	69	88	n	76	n
SMILES	XBP1 UPR activ	Mdm2-MdmX inh	UPR CHOP act	SKKanGAS inh	Beta apoptosis	CSC inhib	Mdm2-MdmX conf	Full FLuc ctr
Cc1ccc(C(=O)OCC(=O)c2cc(C)n(CC3CCCO3)c2C)cc1 (stereo unspecified)	n	n	n	n	n	n	x	x
Cc1ccc(N2C(=O)c3cccc4c(N)ccc(c34)C2=O)c2cccnc12	n	62	n	n	n	n	61	80
O=C(N/N=C/c1cccc2ccccc12)c1n[nH]c2c1CCCC2	n	66.3	n	n	n	n	64.9	85.2
CC(C)c1ccc(NS(=O)(=O)c2ccc3c(c2)NC(=O)CO3)cc1	n	n	n	n	x	x	x	x
CCn1c(SCC(=O)N2c3ccccc3Sc3ccccc32)nc2c1c(=O)n(C)c(=O)n2C	n	n	n	n	n	n	x	x
Cc1nc2cc3ccccc3cc2c(=O)[nH]1	n	n	n	n	n	n	x	x
C=CCNc1nc(C(=O)OCC(=O)Nc2ccccc2C(F)(F)F)cs1	n	n	n	x	n	x	x	x
C=CCN=C1NN=C(c2cc(C)n(CC=C)c2C)CS1	n	87	n	n	n	n	89	50
CCOc1ccc(CNC(=O)CCCn2nc(C)c3c(C)n(-c4ccc(C)cc4)nc3c2=O)cc1	n	n	n	n	n	n	x	x
COc1ccc2[nH]c(C(=O)N/N=C/c3ccc(O)cc3O)cc2c1	n	71.0	n	n	120.6	100.2	83.3	n
COCCCN=C1NN=C(c2cc(C)n(-c3ccccc3)c2C)CS1	n	n	n	n	n	n	x	x
O=C1c2cccc3c([N+](=O)[O-])ccc(c23)C(=O)N1c1ccc(Cl)cn1	n	100	n	n	n	112	100	54
Cc1occc1C(=O)N/N=C/c1ccc(OCc2ccccc2)cc1	n	n	n	n	n	n	x	x
CCOC(=O)CSc1ccc(C(=O)NCCCN2CCOCC2)cc1[N+](=O)[O-]	n	n	n	n	n	n	x	x
CCOc1cccc(/C=N/NC(=O)c2cc(C3CC3)[nH]n2)c1O	n	59	n	n	96	128	n	x
CNc1nc(N)c([N+](=O)[O-])c(Nc2ccccc2OC)n1	n	65	n	n	x	x	n	71
Cc1ccc2cc(CN(CCCN(C)C)C(=O)NCc3ccccc3)c(=O)[nH]c2c1C	n	n	n	n	n	n	x	x
CC(=O)Nc1ccc(S(=O)(=O)NC2=NCN(c3ccc([N+](=O)[O-])cc3)CN2)cc1	n	62.6	n	n	n	n	n	x
O=C(CSc1nc2ccc(NC(=O)CSc3nnnn3Cc3ccccc3)cc2s1)Nc1ccccc1	n	50	n	n	x	n	n	x
